Rows were chosen to be rich in hits. Some 3.1% of all compounds tested hit in one or more screens of this group.
FN deposition inh – inhibitors of fibronectin matrix deposition, primary screen, AH1F cells, Alexa488-fibronectin fluorescence, plate reader; AH1F fibroblasts, overnight; inhibition, % at 12.6 µM; hit rate 0.086% among 350,000; AID 743247, 2014;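 active = mean inhibition across replicates of 30% or more, regardless of how many single replicates reach that level; inconclusive = mean under 30% yet at least half of replicates reach 30%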;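 note: positive control wells lacked labelled fibronectin entirely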
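material = AH1F fibroblast monolayer depositing Alexa488-labelled fibronectin into matrix | amount = 10000 AH1F cells/well | buffer or medium = DMEM plus 2% serum, read in PBS | incubation = 1 h cell adhesion before compound, then overnight fibronectin incubation | detection = fluorescence at 485 nm excitation, 525 nm emission | evaluation = percent inhibition as loss of matrix-bound fibronectin fluorescence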
FGF22 binding – binders of human FGF22 protein, primary screen, FGF22 synaptogenesis inhibitor project, biophysical, thermal shift, single point; Fibroblast growth factor 22 (Homo sapiens), Q9HCT0; recombinant FGF22 thermal shift, SYPRO orange fluorescence; percent of sucrose octasulfate shift, DMSO zero; activity (Tm shift, normalised), % at 9.99 µM; hit rate 1.5% among 340,000; AID 651658, 2012;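 active = mean Tm shift, scaled 0 neutral to 100 positive control, at about 1.3% or above, every replicate too, limit read from the data; inconclusive = no clear call, values can overlap the other calls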
Target sequence (Q9HCT0 whole entry, looked up): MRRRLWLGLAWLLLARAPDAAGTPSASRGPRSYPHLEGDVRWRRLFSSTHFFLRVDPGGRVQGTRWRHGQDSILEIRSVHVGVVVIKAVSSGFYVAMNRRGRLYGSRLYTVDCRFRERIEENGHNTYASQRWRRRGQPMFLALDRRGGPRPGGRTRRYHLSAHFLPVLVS
PAX8 inh HTS – inhibitors of PAX8-driven TPO luciferase reporter, primary screen, RMG-I cells, single concentration; SteadyGlo, 24 h; inhibition, % at 12.6 µM; hit rate 1.2% among 360,000;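 active = mean replicate inhibition at least 60% with every replicate also reaching 60%; inconclusive = only one of the two criteria is met; inactive = mean below 60% and not all replicates reaching 60%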;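 note: luciferase light reporting Pax8 driven TPO promoter activity; plate controls were median of neutral control wells for no effect and mitoxantrone controls for full effect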
PGC1a acetyl inh – inhibitors of PGC1a acetylation signal, primary screen, cell-based, U2OS, AlphaScreen, inhibitor mode | AlphaScreen anti-acetyl-lysine; with virally co-expressed GCN5 acetyltransferase | inhibition, % at 15.6 µM | hit rate 0.17% among 350,000;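 active = every replicate shows inhibition of at least 40%; inconclusive = mean inhibition at least 40% but some replicate below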;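 note: 0% = neutral control wells and 100% = positive control wells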
EWS-Fli inh – EWS/Fli-driven NR0B1 reporter inhibitors, primary screen, A673 cells, NR0B1 luciferase, luminescence, MLPCN library; viability-normalised; inhibition, % at 12.6 µM; hit rate 0.67% among 350,000; AID 651661, 2012;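 active = mean inhibition of at least 50% after viability correction, with every replicate also passing that limit; inconclusive = mean reaches 50% but only one of two replicates passes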;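 note: firefly luciferase signal divided by Alamar Blue viability fluorescence both relative to DMSO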
Env fusion inh – inhibitors of HIV-1 Env-driven cell-cell fusion, primary screen, HeLa-JRFL effector, CEM21 target cells, luciferase. inhibition, % at 12.3 µM. hit rate 1.1% among 360,000. AID 651610, 2012;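 active = mean replicate inhibition score of at least 50 and every replicate individually at or above 50; inconclusive = only one of the two criteria met; inactive = mean below 50 and not all replicates reaching 50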;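 note: 0% = plate neutral controls and 100% = maraviroc near 300 nM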
The depositor's hits bear a star; ? = inconclusive; · = no result shown; ! = not active in a repeat; [ ] = another dose, or the depositor's remark.

SMILES | FN deposition inh | FGF22 binding | PAX8 inh HTS | PGC1a acetyl inh | EWS-Fli inh | Env fusion inh
COc1ccccc1NC(=O)C1=C(C)NC(=O)NC1c1ccc(C)cc1 (centres undefined) | -2 | 0 | 6 | 8 | 6 | 14
CC(C)NC(=O)Nc1ccc2c(c1)C(=O)N([C@H](C)CO)C[C@H](C)[C@@H](CN(C)Cc1ccc(Cl)c(Cl)c1)O2 | -5 | 0 | 5 | -1 | 6 | -6[16.7 µM]
COC(=O)c1c(NC(=O)CN2CCN(c3ccccc3Cl)CC2)sc(C)c1C | 34* | · | 1 | · | · | 13
CN1CCN(C(=O)C[C@H]2CC[C@H]3[C@@H](COC[C@@H](O)CN3Cc3cccc(F)c3)O2)CC1 | 4 | 43*! | -3 | 1 | -9 | ?
O=C1C=CC(=O)N1c1ccccc1N1C(=O)C=CC1=O | 40* | 0 | ? | -39 | 34 | -65
CN(C)CCNc1cccc2sc3ccc(O)cc3c(=O)c12 | -3 | 0 | 0 | · | 4 | -14
O=C(C[C@@H]1C[C@H]2c3cc(NS(=O)(=O)c4ccc(F)cc4)ccc3O[C@H]2[C@H](CO)O1)NCc1ccc(Oc2ccccc2)cc1 | · | 0 | 101* | -30 | 59* | -242[16.7 µM]
CCOC(=O)Cn1nnnc1CN(CCc1ccccc1)Cc1cc2cc(CC)ccc2[nH]c1=O | 4 | · | · | 5 | · | 119*
O=C(C[C@H]1C=C[C@@H](NC(=O)C2CC2)[C@@H](CO)O1)Nc1ccccc1 | · | 0 | -15 | 12 | 1 | -6[16.7 µM]
C[C@@H]1CN([C@@H](C)CO)C(=O)c2cc(NC(=O)c3ccncc3)ccc2O[C@@H](C)CCCCO[C@H]1CN(C)Cc1ccc(C(F)(F)F)cc1 | -3 | -1 | 51 | · | 2 | -5[16.7 µM]
COc1cc(/C=C2\S/C(=N/S(=O)(=O)Cc3ccccc3)NC2=O)c([N+](=O)[O-])cc1OC | -7 | 1 | -9 | 9 | -6 | 12
C[C@H]1CN([C@@H](C)CO)S(=O)(=O)c2ccc(C3=CCCC3)cc2O[C@H]1CN(C)C(=O)c1cnccn1 | 1 | 0 | -7 | -12 | 3 | 8[16.7 µM]
COC(=O)C[C@H]1C=C[C@@H](NS(=O)(=O)c2ccccc2F)[C@H](CO)O1 | -13 | 0 | -1 | 4 | 4 | 1[16.7 µM]
Cc1ccc(S(=O)(=O)Nc2ccc3c(c2)CC(=O)N([C@@H](C)CO)C[C@@H](C)[C@H](CN(C)C(=O)Nc2ccc(F)cc2)O3)cc1 | · | 0 | -12 | 2 | 1 | ·
C[C@@H]1CN([C@H](C)CO)C(=O)c2c(c3ccccc3n2C)-c2ccccc2CO[C@@H]1CN(C)Cc1ccc(C(F)(F)F)cc1 | 12 | 1.4* | -7 | -12 | 1 | ·
O=C1/C(=C/c2ccccn2)SC(=S)N1CCc1ccccc1 | -14 | 1.6* | 0 | · | -7 | -7
COc1ccccc1CNc1nc(NCc2ccc3occc3c2)c2sccc2n1 | -10 | 0 | 37 | · | 21 | 58*
C[C@H](CO)N1C[C@H](C)[C@H](CN(C)Cc2ccccc2F)Oc2cc(C3=CCCC3)ccc2S1(=O)=O | 8 | 0 | 55 | -18 | 42 | 68*[16.7 µM]
COCc1cc(=O)[nH]c(/N=C(\N)Nc2cccc(C)c2)n1 | 6 | · | -1 | · | · | -68
CCCC(=O)NC(=S)Nc1cccc(Cl)c1N1CCCCC1 | · | · | · | -9 | · | 26
CCOC(=O)[C@]12CCC=C1N(Cc1ccco1)C(=O)[C@H](CC(=O)NCc1ccc(C)o1)C2 | -34 | 43* | 19 | · | 1 | -94
COc1nc(Nc2nc3ccccc3c(=O)[nH]2)nc2ccc(C)cc12 | 6 | 0 | 76* | -2 | 35 | 103*
CCOC(=O)c1c(C)c(C(=O)N2CCN(c3cccc(Cl)c3)CC2)c(C)n1C | -6 | · | · | -4 | · | 57*
COCCNC(=O)CCc1c(C)nc2c(c(C)nn2-c2ccc(C)cc2)c1C | 3 | 0 | -4 | · | 3 | 8
CCNC(=O)C[C@@H]1CC[C@H]2[C@@H](COC[C@H](O)CN2C(=O)c2cc(Cl)cc(Cl)c2)O1 | -11 | 0 | · | 0 | · | ·
SMILES | FN deposition inh | FGF22 binding | PAX8 inh HTS | PGC1a acetyl inh | EWS-Fli inh | Env fusion inh
Cc1ccc(S(=O)(=O)N(C)C[C@H]2Oc3cc(C#Cc4ccncc4)ccc3S(=O)(=O)N([C@@H](C)CO)C[C@H]2C)cc1 | · | 0 | 104* | 25 | 19 | ·
C(#Cc1ccccc1)C[N+]1(CC#Cc2ccccc2)CCCCC1 | 8 | 0 | 38 | -1 | 17 | 36
COc1ccccc1NC(=O)N1CCCCN2[C@H](CO)[C@@H](c3ccc(-c4ccccc4)cc3)[C@@H]2C1 | · | 0 | 16 | -9 | 4 | ·
O=C(Nc1cc(Cl)cc(Cl)c1)C1CCC(=O)N1Cc1ccccc1Cl (centres undefined) | 12 | · | 3 | -20 | · | 53*
CCOC(=O)C1(C)CCN1C(=O)c1ccccc1OC(F)(F)F (centres undefined) | 8 | 0 | -6 | -1 | -6 | 20
CCCNC(=O)N1C[C@@H](O)COC[C@@H]2O[C@H](CC(=O)O)CC[C@H]21 | 1 | 0 | 3 | 1 | 2 | -10[16.7 µM]
Cc1ccc(NC(=O)c2c([N+](=O)[O-])c(C(C)(C)C)nn2C)c(C)c1 | 9 | 0 | 128* | · | -6 | ·
CCCNC(=O)N1[C@H](CO)[C@H](c2ccccc2)[C@H]1CNC(=O)c1ccc(F)cc1 | -8 | · | 18 | -6 | 16 | ·
COC(=O)[C@]1(C)N[C@H](CN(C)C(C)=O)[C@@H]2C(=O)N(Cc3ccccc3)C(=O)[C@@H]21 | -4 | 44* | -7 | · | -2 | 18
COc1ccc(-n2ncc(Cl)c(Cl)c2=O)cc1 | 7 | · | 105* | 23 | 55* | -198
Cc1nn(CCO)c2nc(-c3cccs3)cc(C(F)(F)F)c12 | 7 | 0 | 161* | · | 7 | ·
COc1ccc(CNC(=O)CSc2nc(C)cs2)cc1 | · | 43* | -20 | -6 | -2 | 16
Cc1cc(SCC(=O)N2CCCC2=O)nc2ccccc12 | 1 | 0 | · | -2 | 10 | 58*
O=S(=O)(NCC1CCCO1)c1ccc(S(=O)(=O)N(Cc2ccccc2F)C2CCCCC2)cc1 (centres undefined) | 0 | · | · | -28 | · | 59*
CC1=C(C(=O)NC(C)C)C2(CCC(C)CC2)OC1=O (centres undefined) | 2 | 0 | -6 | · | 6 | 61*
COc1ccc2nc(NN=C(C)c3ccccn3)cc(C)c2c1 | 9 | 0 | 32 | -27 | 33 | 6
CCn1cc(C(c2ccccc2)C(C(C)=O)[N+](=O)[O-])c2ccccc21 (centres undefined) | -8 | 0 | 26 | 6 | 12 | 10

Screens: PubChem BioAssay, Broad Institute
